Results published in ChEMBL document CHEMBL5712091, “Role of the GLUT1 Glucose Transporter in Postnatal CNS Angiogenesis and Blood-Brain Barrier Integrity” (Circ Res, 2020).
Each block holds one compound with its values, some of them ahead of it. Activity calls are given as the source filed them. No cut-off for these calls is given here.

Assays:
[1] = biological target: T1, Solute carrier family 2, facilitated glucose transporter member 1 (Mus musculus) (UniProt P17809); experiment: Inhibition of GLUT1 in mouse primary endothelial cells assessed as decrease in glucose transport; assay type: cell-based; settings: Endothelial cell
T1 sequence (whole entry): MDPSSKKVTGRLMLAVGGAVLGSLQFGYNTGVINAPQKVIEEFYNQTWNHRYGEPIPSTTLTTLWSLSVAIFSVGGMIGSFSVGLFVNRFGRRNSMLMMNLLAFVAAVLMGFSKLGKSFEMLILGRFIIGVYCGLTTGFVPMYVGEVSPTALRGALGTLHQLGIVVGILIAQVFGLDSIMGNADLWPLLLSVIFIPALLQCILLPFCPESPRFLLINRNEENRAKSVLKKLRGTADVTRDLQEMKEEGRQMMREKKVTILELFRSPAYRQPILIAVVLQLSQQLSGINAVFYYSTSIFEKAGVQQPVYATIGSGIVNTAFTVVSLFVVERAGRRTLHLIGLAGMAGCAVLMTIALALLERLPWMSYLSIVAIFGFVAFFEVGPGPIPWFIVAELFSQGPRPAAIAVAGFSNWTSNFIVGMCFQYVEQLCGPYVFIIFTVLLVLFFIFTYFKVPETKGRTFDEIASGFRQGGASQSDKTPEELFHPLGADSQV

[2] = biological target: T1, Solute carrier family 2, facilitated glucose transporter member 1 (Mus musculus); experiment: Inhibition of GLUT1 in mouse BEND3 cells assessed as complete inhibition of [14C]-3-O-methylglucose transport at 20 nmol/L after 2 hrs by glucose transport assay; assay type: cell-based
Outline: (§1)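 Cells pre-held 2 hrs at 37°C in serum-free DMEM with inhibitor or DMSO vehicle, DPBS-washed, then given 20 mM 3-O-methylglucose carrying 1 µCi/ml [14C]-3MG in DPBS plus inhibitor for 30 min uptake. Stopped and washed with ice-cold 50 mM glucose in PBS, lysed in 0.1 N NaOH, counted by liquid scintillation. Triplicate measurements.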

[3] = biological target: T1, Solute carrier family 2, facilitated glucose transporter member 1 (Mus musculus); experiment: Inhibition of GLUT1 in mouse BEND3 cells assessed as reduced phosphorylation of RPS6 at 20 nmol/L by Western blot analysis; assay type: cell-based
[4] = biological target: T1, Solute carrier family 2, facilitated glucose transporter member 1 (Mus musculus); experiment: Inhibition of GLUT1 in mouse BEND3 cells assessed as cell migration at 20 nmol/L by scratch wound assay in presence of mitomycin C; assay type: cell-based
Outline: (§2)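 Confluent monolayers, pre-treated 24 hrs with inhibitor or 1 µg/ml mitomycin C where indicated, scratched with a pipette tip and imaged (T0). Then incubated in EGM2 and fixed with 4% PFA when control closure was near complete. Gap areas measured; closure % = (1 − Tx gap/T0 gap) × 100.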

[5] = biological target: T1, Solute carrier family 2, facilitated glucose transporter member 1 (Mus musculus); experiment: Inhibition of GLUT1 in mouse BEND3 cells assessed as decrease in glycolysis at 20 nmol/L relative to cytochalasin B; assay type: cell-based; settings: time 2.0 hrs
Outline: (§3)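 Glycolytic flux read as 3H2O release: cells kept 2 hrs in culture medium containing D-[5-3H]-glucose at 0.4 µCi/ml final. Supernatant sealed in glass vials, 3H2O captured over 48 h at 37°C on water-soaked paper in hanging wells, then counted by scintillation. Inhibitor exposure 24 hrs from the day after seeding.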

[6] = biological target: T1, Solute carrier family 2, facilitated glucose transporter member 1 (Mus musculus); experiment: Inhibition of GLUT1 in mouse BEND3 cells assessed as decrease in [14C]-3-O-methylglucose transport after 2 hrs by glucose transport assay; assay type: cell-based; outline: as §1
[7] = biological target: T2, Solute carrier family 2, facilitated glucose transporter member 1 (Homo sapiens) (UniProt P11166); experiment: Inhibition of GLUT1 in human brain microvascular endothelial cells assessed as decrease in sprouting angiogenesis; settings: Endothelial cell, dose 20.0 nmol/L
T2 sequence (whole entry): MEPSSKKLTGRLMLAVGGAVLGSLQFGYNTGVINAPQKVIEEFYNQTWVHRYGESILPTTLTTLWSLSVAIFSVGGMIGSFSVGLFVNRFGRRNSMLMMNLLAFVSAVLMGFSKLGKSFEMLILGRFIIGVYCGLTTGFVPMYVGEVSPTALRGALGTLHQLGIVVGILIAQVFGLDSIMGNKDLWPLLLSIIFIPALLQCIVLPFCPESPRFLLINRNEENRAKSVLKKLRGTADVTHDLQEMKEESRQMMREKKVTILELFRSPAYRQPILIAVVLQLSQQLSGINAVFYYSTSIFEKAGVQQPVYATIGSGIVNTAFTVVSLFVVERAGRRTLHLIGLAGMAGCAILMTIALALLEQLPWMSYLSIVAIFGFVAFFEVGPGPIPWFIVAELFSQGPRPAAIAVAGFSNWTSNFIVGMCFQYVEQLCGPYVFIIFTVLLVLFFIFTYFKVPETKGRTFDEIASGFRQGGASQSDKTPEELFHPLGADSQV
Outline: (§4)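 Spheroids of 1000 ECs per 25 µl hanging drop formed overnight in 20% methylcellulose/EGM2, then embedded in 5 mg/ml fibrinogen gel in EGM2 with or without inhibitor and/or 1 µg/ml mitomycin C. Same medium overlaid on gel. Fixed with 4% PFA after 24 hrs and photographed.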

[8] = biological target: T2, Solute carrier family 2, facilitated glucose transporter member 1 (Homo sapiens); experiment: Inhibition of GLUT1 in HUVEC assessed as sprouting angiogenesis at 40 nmol/L in presence of mitomycin C; assay type: cell-based; outline: as §4
[9] = biological target: T1, Solute carrier family 2, facilitated glucose transporter member 1 (Mus musculus); experiment: Inhibition of GLUT1 in mouse BEND3 cells assessed as slight decrease in cell migration at 20 nmol/L by scratch wound assay; assay type: cell-based; outline: as §2
[10] = biological target: T1, Solute carrier family 2, facilitated glucose transporter member 1 (Mus musculus); experiment: Inhibition of GLUT1 in mouse BEND3 cells assessed as reduction in glycolytic metabolite at 20 nmol/L; assay type: cell-based
[11] = biological target: T2, Solute carrier family 2, facilitated glucose transporter member 1 (Homo sapiens); experiment: Inhibition of GLUT1 in human retinal microvascular endothelial cells assessed as decrease in glycolysis at 20 nmol/L; assay type: cell-based; settings: Endothelial cell, time 2.0 hrs; outline: as §3
[12] = biological target: T2, Solute carrier family 2, facilitated glucose transporter member 1 (Homo sapiens); experiment: Inhibition of GLUT1 in HUVEC assessed as decrease in glucose transport; assay type: cell-based; outline: as §1
[13] = biological target: T1, Solute carrier family 2, facilitated glucose transporter member 1 (Mus musculus); experiment: Inhibition of GLUT1 in mouse BEND3 cells assessed as reduced phosphorylation of S6K1 at 20 nmol/L by Western blot analysis; assay type: cell-based
[14] = biological target: T1, Solute carrier family 2, facilitated glucose transporter member 1 (Mus musculus); experiment: Inhibition of GLUT1 in mouse BEND3 cells assessed as reduced phosphorylation of mTORC1 at 20 nmol/L by Western blot analysis; assay type: cell-based
[15] = biological target: T2, Solute carrier family 2, facilitated glucose transporter member 1 (Homo sapiens); experiment: Inhibition of GLUT1 in human brain microvascular endothelial cells assessed as decrease in glycolysis at 20 nmol/L; settings: Endothelial cell; outline: as §3
[16] = biological target: T1, Solute carrier family 2, facilitated glucose transporter member 1 (Mus musculus); experiment: Inhibition of GLUT1 in mouse BEND3 cells assessed as activation of AMPK at 20 nmol/L by Western blot analysis; assay type: cell-based
Outline: (§5)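 bEND3 lysed in Laemmli buffer, denatured 5 min at 95°C, and 15 µg protein run on 4-20% gels and transferred to PVDF. Probed overnight in 5% milk/TBST with antibodies to phospho-AMPKα (Thr172), AMPKα, p53 and p21, with β-actin.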

[17] = biological target: T2, Solute carrier family 2, facilitated glucose transporter member 1 (Homo sapiens); experiment: Inhibition of GLUT1 in HUVEC assessed as decrease in glycolysis; assay type: cell-based; outline: as §3
[18] = biological target: T2, Solute carrier family 2, facilitated glucose transporter member 1 (Homo sapiens); experiment: Inhibition of GLUT1 in HUVEC assessed as decrease in sprouting angiogenesis at 40 nmol/L; assay type: cell-based; outline: as §4
[19] = biological target: T1, Solute carrier family 2, facilitated glucose transporter member 1 (Mus musculus); experiment: Inhibition of GLUT1 in mouse BEND3 cells assessed as increase in AMP/ATP ratio at 20 nmol/L; assay type: cell-based
[20] = biological target: T1, Solute carrier family 2, facilitated glucose transporter member 1 (Mus musculus); experiment: Inhibition of GLUT1 in mouse primary endothelial cells assessed as decrease in glycolysis; assay type: cell-based; settings: Endothelial cell; outline: as §3
[21] = biological target: T2, Solute carrier family 2, facilitated glucose transporter member 1 (Homo sapiens); experiment: Inhibition of GLUT1 in human retinal microvascular endothelial cells assessed as decrease in sprouting angiogenesis; assay type: cell-based; settings: Endothelial cell; outline: as §4
[22] = biological target: T1, Solute carrier family 2, facilitated glucose transporter member 1 (Mus musculus); experiment: Inhibition of GLUT1 in mouse BEND3 cells assessed as decrease in cell proliferation at 20 nmol/L; assay type: cell-based
Outline: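 Proliferation measured after 24 hrs of inhibitor as [6-3H]-thymidine incorporation: 2 hrs with 1 µCi/ml final in culture medium, ethanol fixation 15 min at 4°C, 10% TCA precipitation, 0.1 N NaOH lysis, and scintillation counting.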

[23] = biological target: T1, Solute carrier family 2, facilitated glucose transporter member 1 (Mus musculus); experiment: Inhibition of GLUT1 in mouse BEND3 cells assessed as increase in p53/p21 ratio at 20 nmol/L by Western blot analysis; assay type: cell-based; outline: as §5
BEND3 [24] = experiment: Inhibition of GLUT in mouse BEND3 cells assessed as decrease in cell migration at 20 micromol/L; assay type: cell-based; settings: dose 20.0 µmol/L
BEND3 [25] = experiment: Inhibition of GLUT in mouse BEND3 cells assessed as decrease in cell proliferation at 20 micromol/L; assay type: cell-based; settings: dose 20.0 µmol/L
BEND3 [26] = experiment: Inhibition of GLUT in mouse BEND3 cells assessed as decrease of [14C]-3-O-methylglucose transport at 20 micromol/L after 2 hrs by glucose transport assay; assay type: cell-based; settings: dose 20.0 µmol/L
Outline: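 bEND3 cells were treated with inhibitor or DMSO vehicle for 24 hrs, then held in serum-free DMEM for 2 hrs at 37°C with inhibitor or vehicle and washed. Uptake ran 30 min in DPBS with 20 mM 3-O-methylglucose plus 1 µCi/ml 14C-3MG, still with inhibitor. It was stopped with ice-cold 50 mM glucose in PBS, cells lysed in 0.1 N NaOH, and counted by LSC; triplicate.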

inhibition [1]: Active
inhibition [2]: Active
inhibition [3]: Active
inhibition [4]: inactive
inhibition [5]: Active
inhibition [6]: Active
inhibition [7]: Active
inhibition [8]: inactive
inhibition [9]: Active
inhibition [10]: Active
inhibition [11]: Active
inhibition [12]: Active
inhibition [13]: Active
inhibition [14]: Active
inhibition [15]: Active
inhibition [16]: Active
inhibition [17]: Active
inhibition [18]: Active
inhibition [19]: Active
inhibition [20]: Active
inhibition [21]: Active
inhibition [22]: 40%
inhibition [23]: Active
Compound: Cc1c(NC(=O)c2cc(C(N)=O)nc3cc(F)ccc23)c(C(F)(F)F)nn1Cc1ccc(C#N)cc1

Compound: C=C1[C@@H](C)[C@H]2[C@H](Cc3ccccc3)NC(=O)[C@]23OC(=O)/C=C/[C@H](O)CCC[C@@H](C)C/C=C/[C@H]3[C@@H]1O
inhibition (BEND3 [24]): Active
inhibition (BEND3 [25]): Active
inhibition (BEND3 [26]): Active
